# Assay outcomes as filed in PubChem.
# The sample as a whole holds a higher share of hits than the screen did.
# INS promoter act = TRM-6 insulin promoter activation; TRM-6 cells (human fetal islet line), insulin promoter eGFP reporter, imaging; plate-scaled: unstimulated 0, stimulated control 100; hit rate 0.81% among 130,000; activation, % at 2 µM;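 active means activation at 2 µM above a set limit, confirmed on inspection of the cell images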;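 further: share of cells whose green reporter signal exceeds an intensity cutoff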
#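 System – TRM-6 insulin promoter–eGFP reporter cells · Probe or stimulus – 0.75 µM tamoxifen as reporter inducer · Dosing – single-point 2 µM compound dose · Incubation – tamoxifen pre-incubation 15 h overnight, then compound exposure 48 h at 37 °C · Measured by – fixed-cell fluorescence microscopy, eGFP plus Hoechst · Evaluation – percent GFP-positive cells normalized to per-plate controls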
# Starred values were filed as active, the others as inactive; + = active, no number; [ ] = remark or other dose.
SMILES,INS promoter act
CCOC(=O)CSc1nc2ccccc2c(=O)n1CCN1CCOCC1,5
CCN1CCCC1CNS(=O)(=O)c1ccc(C(=O)Nc2ccccc2)cc1 (centres undefined),500*
Cc1cc(SCC(=O)c2cc3ccccc3o2)nc2ccccc12,8
CN1CCN(C(=O)c2ccc(N3CCCC3=O)cc2)CC1,0
O=C(Nc1cccc2oc(=O)ccc12)c1ccc([N+](=O)[O-])cc1[N+](=O)[O-],0
Nc1ccc2c3c(cccc13)CC2,377*
CC(=O)NC1=NN(C(C)=O)C(c2ccc(F)cc2)S1 (centres undefined),-83
O=[N+]([O-])c1cc(CN2CCN(c3ccccc3)CC2)c(O)c2ncccc12,330*
O=C(NCCCn1ccnc1)C(=O)NCC1OCCN1S(=O)(=O)c1ccc(Br)cc1 (centres undefined),0
Cc1nn(-c2ccccc2)cc1C(=S)Nc1ccccc1,-7
O=C(COC(=O)c1ccc(CO)cc1)NCc1cccs1,-7
CC(C)NC(=O)COc1ccc(Cl)cc1Cl,6
O=C1S/C(=C/c2ccc(N3CCOCC3)o2)C(=O)N1Cc1c(F)cccc1Cl,178*
O=C(c1ccccc1NS(=O)(=O)c1cccc(C(F)(F)F)c1)N1CCc2ccccc21,1
Cc1ccc(OCC(O)CNC(=O)c2ccccc2C(=O)O)cc1 (centres undefined),3
O=C(c1cccn2c(=O)c3ccccc3nc12)N1CCN(Cc2ccc3c(c2)OCO3)CC1,7
CC(C)(C(=O)c1ccccc1)/[N+]([O-])=C/c1ccc(Br)cc1,-7
COc1ccc(CNC(=O)C(c2ccc(C)cc2)N(Cc2cccs2)C(=O)c2ccc3c(c2)OCCO3)cc1 (centres undefined),4
Cc1cc(C)n(-c2cc(C)c(C)cc2Br)n1,132*
Cc1ccc(C(CC(=O)O)Nc2nc(N3CCOCC3)nc(N3CCOCC3)n2)cc1 (centres undefined),0
COc1cc(/C=C2\SC(=Nc3ccc(N4CCOCC4)cc3)N(C)C2=O)ccc1OC(C)C(=O)O (centres undefined),-7
CC(C)CNC(=O)CC(=O)NN=C1CCCC1,-7
CCOC(=O)c1c(NC(=S)Nc2ccc(Cl)cc2)sc(C)c1C,-5
Cc1cccc(-c2n[nH]c(=S)n2/N=C/c2ccc(C)s2)c1,6
COc1ccccc1Oc1coc2c(CN3CCN(C)CC3)c(O)ccc2c1=O,8
SMILES,INS promoter act
N#Cc1c(NC(=S)NC(=O)c2ccccc2)sc2c1CCN(CCc1ccccc1)C2,270*
Cc1ccccc1C(=O)NNC(=O)CSc1nnc(-c2ccncc2)n1-c1ccccc1,0
Cc1cc(C(=O)COC(=O)c2ccc[nH]c2=O)c(C)n1-c1ccc(F)cc1,0
CCc1ccc(/C=C/C(=O)c2cc(Br)ccc(=O)c2O)cc1,3
c1cncc(C(c2nnnn2C2CCCC2)N2CCN(Cc3ccc4c(c3)OCO4)CC2)c1 (centres undefined),119
CCCCN(C(=O)Cn1nnc2ccccc21)C(C(=O)NCCOC)c1ccccc1 (centres undefined),219
O=C(CO/N=C/c1cccc([N+](=O)[O-])c1)Nc1ccc2ccccc2c1,3
O=C(O)C1C2C=CC(C2)C1C(=O)Nc1cccc(F)c1 (centres undefined),-5
CN1C(=O)CC(N2CCN(c3ccccc3)CC2)C1=O (centres undefined),0
CCOC(=O)N1CCN(c2c(NCCN(C)Cc3ccccc3)c(=O)c2=O)CC1,0
C=CCn1c(SCC(=O)Nc2sccc2C#N)nc2sc(C)c(C)c2c1=O,-6
COc1ccc(C2C(C(=O)N3CCN(C)CC3)c3cc(OC)c(OC)cc3C(=O)N2C)cc1 (centres undefined),0
Nc1nc(SCC(=O)Nc2ncc(C(F)(F)F)cc2Cl)n[nH]1,-5
CCOc1cccc(C(=O)N2CCCCC2c2cccnc2)c1 (centres undefined),164*
O=C(NC1CC1)C1=COCCO1,-5
CCOc1cc(S(=O)(=O)Nc2ccccn2)ccc1F,464*
CCOC(=O)C1=C(C)NC(=O)NC1c1ccc(-c2ccccc2F)o1 (centres undefined),0
O=C(CCCn1c(=O)[nH]c2cc(Cl)ccc2c1=O)NCCCN1CCCC1,-8
Cc1ccnc(NC(=O)CS(=O)(=O)Cc2ccccc2)c1,550*
CCCCC(=O)Nc1ccc(C(=O)Nc2nnc(COC)s2)cc1,-3
CC(=O)NN1C(=O)c2ccc(Oc3cccc([N+](=O)[O-])c3)cc2C1=O,2
COc1ccc(NC(=O)CC2C(=O)N(c3ccc(OC)cc3)C(=O)N2CCc2cccs2)cc1 (centres undefined),6
O=c1c2ccccc2nnn1CSc1nc2ccccc2c(=O)n1CCCO,9
Cn1c(SCC(=O)N2CCOCC2)nc(O)cc1=O,-7
CCC(CC)C(=O)OCC(=O)Nc1cc(OC)c([N+](=O)[O-])cc1C,-64
SMILES,INS promoter act
CCCc1cc(=O)[nH]c(SCC(=O)N2CCN(S(=O)(=O)c3ccc(Cl)cc3)CC2)n1,-6
CCC(CC)C(=O)NCCCCc1ccccc1,-7
C[N+]1(C2CCC3CCCC2C3O)CCCC1 (centres undefined),-1
COc1cc2c(cc1NC(=O)COc1ccccc1OC)oc1ccccc12,3
COc1ccc(F)cc1S(=O)(=O)NC1CCCC1,83*
Cc1ccc(-n2ncc3c(SCC(=O)NNC(=O)c4ccco4)ncnc32)cc1,0
CCOc1ccc(N2C(=O)CC(N(CCc3ccc(OC)cc3)C(=O)/C=C/C(=O)O)C2=O)cc1 (centres undefined),106
Cn1c(=O)c(NCCc2ccccc2)c2c3c(cccc31)C(=O)c1ccccc1-2,170*[may fluoresce]
COc1ccc(C(=O)c2oc3ccccc3c2N)cc1,306
Cc1cccnc1CCNC(=O)CC1C(=O)NCCN1CC1CCCCC1 (centres undefined),4
O=C(O)c1cccc(NC(=O)C2C3C=CC(C3)C2C(=O)O)c1 (centres undefined),5
CC(C)(C)C(=O)CC(=O)Nc1ccc(Cl)c(N)c1,0
Cc1cc(NC(=O)c2ccc3c(c2)OCO3)no1,-85
Brc1cc2c(cc1/C=N/Nc1nc(N3CCCCC3)nc(N3CCCCC3)n1)OCO2,0
O=C(Nc1ccccc1)c1ccncc1,-6
COc1cccc(N2CCN(CC(=O)NC(=O)NCc3ccco3)CC2)c1,-8
Oc1cccc(C(O)CNCc2ccc(OCc3ccc(Cl)cc3Cl)cc2)c1 (centres undefined),0
COc1cccc(/C=N/NC(=O)CN2CC(c3ccccc3)CC2=O)c1O (centres undefined),-8
CCCC(=O)Nc1ccc(C(=O)NNC(=O)COc2ccc(Br)c(C)c2)cc1,-9
CCN(CC)CCOc1ccc(/C(=C(/Cl)c2ccccc2)c2ccccc2)cc1,280*
COc1ccccc1C(C)NC(=O)CCOc1cccc(C)c1 (centres undefined),-8
NS(=O)(=O)c1ccc(NC(=S)Nc2ccc(F)c(F)c2)cc1,8
COc1ccc(N2CCN(C(=O)CN(c3ccccc3)S(=O)(=O)c3ccc(OC)cc3)CC2)cc1,80*
Cc1cccc(N(C(=O)c2ccc(CN3CCOCC3)o2)C(C(=O)NC(C)(C)C)c2ccc(F)cc2)c1 (centres undefined),267
CC1(C)CC(=O)c2cc(C(=O)N3CCCCC3)c(=O)n(-c3ccc(Cl)cc3)c2C1,164*
O=[N+]([O-])c1ccc(Cl)c(/C=N/N2CCN(c3ccccc3)CC2)c1,7
CCc1nc(N)c(C#N)c(-c2ccc(OC)c(OC)c2)c1C,83*
Cc1ccc(S(=O)(=O)N2CCOCC2)cc1NC(=O)Cn1ccsc1=N,-5
CNC(=O)Nc1ccccc1C(=O)NCc1ccccc1,-4
CS(=O)(=O)c1ccc(-c2nnn(CC(N)=O)n2)cc1,0
